XiGFP reactiv – reactivates the inactive X chromosome in mouse fibroblasts; AID 743238; hit rate 0.055% among 360,000; activation, % at 7.58 µM; XiGFP mouse fibroblasts, % GFP-positive cells imaging, 3 d; cells co-treated with 5-aza-dC sensitizer; scaled so ellipticine positive control = 100%;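 active = mean normalized replicate activation at least 10% and every replicate at or above 10%; inconclusive = only one of the two criteria met; inactive = mean below 10% and not all replicates reach 10%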;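 note: 0% = median of on-plate neutral control wells and 100% = ellipticine 6 µM median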
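assay system = SV40-immortalized XiGFP fibroblast cells, line 68-5-11 | buffer or medium = DMEM plus 5-aza-dC sensitizer | doses = single-point pinned compound dosing | times = 3-day compound exposure, then 15 min fixation at room temperature | benchmarks = positive control ellipticine, 6 µM final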
SR-BI HDL uptake – inhibitors of mouse SR-BI mediated HDL lipid uptake; hit rate 0.96% among 320,000; ldlA[mSR-BI] CHO cells, DiI-HDL uptake fluorescence, 3 h; AID 488896; inhibition, % at 12.5 µM; Q61009;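 active = mean replicate inhibition of at least 70% and a set share of replicates each scoring 70 or more; inconclusive = meets just one of the two criteria; inactive = fails both criteria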;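 note: 0% = median of neutral control wells and 100% = median of positive control wells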
Target sequence (Q61009 whole entry, looked up): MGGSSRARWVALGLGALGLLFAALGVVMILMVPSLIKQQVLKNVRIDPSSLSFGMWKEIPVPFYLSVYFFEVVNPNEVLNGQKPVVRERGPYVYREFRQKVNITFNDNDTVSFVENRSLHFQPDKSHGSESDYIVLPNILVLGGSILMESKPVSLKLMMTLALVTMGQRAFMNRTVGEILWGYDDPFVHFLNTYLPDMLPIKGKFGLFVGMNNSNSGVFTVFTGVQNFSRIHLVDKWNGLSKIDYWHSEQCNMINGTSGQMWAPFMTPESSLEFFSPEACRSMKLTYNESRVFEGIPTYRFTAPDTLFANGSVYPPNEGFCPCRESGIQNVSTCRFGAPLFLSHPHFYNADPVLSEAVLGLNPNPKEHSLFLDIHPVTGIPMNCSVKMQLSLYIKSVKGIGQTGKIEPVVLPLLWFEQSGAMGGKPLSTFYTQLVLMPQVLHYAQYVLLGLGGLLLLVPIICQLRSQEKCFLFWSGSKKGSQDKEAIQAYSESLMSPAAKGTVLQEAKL
rRNA inh HTS – inhibitors of bacterial rRNA selective over humanized ribosomes; GFP signal change (wild-type ribosome), % (concentration not given with the values); AID 720706; E. coli WT GFP vs humanized-ribosome RFP mutants, fluorescence, 24 h; stronger effect = lower value; DMSO median 0, no signal -100; hit rate 1.6% among 350,000;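 active = significant combined selectivity score with lowered wild-type GFP, culture density cut under 30%, mutant RFP and density less affected; inactive = any of these conditions unmet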
dFosB activator – activators of mouse delta FosB homodimer; purified delta FosB, TAMRA-CDK5 oligo fluorescence polarization; percent of positive-control signal above neutral wells; activation, % at 25 µM; hit rate 0.99% among 340,000; AID 493131;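 active = mean activation above about 17%, with every replicate also reaching it, limit read from the data, passing the limit was not always enough; inconclusive = only one of the two conditions met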
PvdQ acylase – P. aeruginosa PvdQ acylase inhibition | purified PvdQ acylase, fluorescence plate reader | AID 488965 | hit rate 0.063% among 340,000 | inhibition, % at 10 µM; in the data active = inhibition above about 30%, passing the limit was not always enough; inconclusive = no clear call, values can overlap the other calls;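 note: 0% = vehicle neutral wells and 100% = reference inhibitor wells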
SR-BI uptake up – activators of SR-BI mediated HDL lipid uptake. CHO ldlA[mSR-BI] cells, DiI-HDL uptake fluorescence, 3 h; 100 = double the neutral-control signal. activation, % at 12.5 µM. hit rate 0.096% among 320,000. AID 504775;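 active = mean replicate activation of at least 60% and every replicate at or above 60%; inconclusive = mean or all-replicate condition met, but not both; inactive = mean below 60% and not all replicates reaching 60%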;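 note: 0% = median plate neutral-control signal and 100% = twice that signal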
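Test system: SR-BI-overexpressing, LDLR-lacking CHO cells. Measured by: DiI fluorescence, bottom read. Medium: Ham's F12 with 0.5% BSA, HEPES 25 mM, pH 7.4. Timing: 3 h uptake period with compound, 37 °C.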
DiI quencher – counter-screen for SR-BI lipid transfer inhibitors: DiI fluorescence quenchers | AID 540326 | AC50, µM (highest dose often 35 µM), for the others: top-dose activity change, negative = quenching | hit rate 20% among 470 | shares compounds with SR-BI HDL uptake | cell-free DiI-HDL fluorescence quenching, 30 min;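 active = quenching, a falling signal, with AC50 below a set limit tied to the top valid dose, actives reach about 32 µM in these data; inconclusive = no clear call, values can overlap the other calls; inactive = rising signal, and the rest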
Starred values were filed as active, the others as inactive; ? = inconclusive; · = no result given. The list is not random: actives were taken first. Their share in the collection is about 2.6%.

SMILES | XiGFP reactiv | SR-BI HDL uptake | rRNA inh HTS | dFosB activator | PvdQ acylase | SR-BI uptake up | DiI quencher
CCN(CC)C(=O)C1=C(C)N(CCC2=CCCCC2)C(=O)C(CC(=O)NCC2CCCCC2)C1 (stereo not given) | 0.1 | · | -8.7 | · | · | · | ·
COC(=O)CSc1cc(C(=O)c2nccn2C)c2ccccc2n1 | · | -6.7 | · | -1.9 | 11.9 | 6.7 | ·
C=C(CN(C)C)C(=O)c1ccc(OC2OC(COC(C)=O)C(OC(C)=O)C(OC(C)=O)C2OC(C)=O)cc1 (stereo not given) | -0.2 | 93.5* | · | 21.1* | 11.3 | -93.5 | -0.8%
CCOC(=O)C1CCN(C(=O)Cn2nc(C)n3nc(-c4ccc(OC)cc4)cc3c2=O)CC1 | 0.0 | 60.8 | 13.4 | -1.0 | 2.6 | -60.8 | -0.7%
Cc1cc(C)cc(NC(=O)c2ccc3c(c2)CCN3S(C)(=O)=O)c1 | 0.1 | 76.6* | -6.0 | -8.9 | 1.1 | -76.6 | 2.7%
COc1ccc2c(c1)-c1c(sn(-c3ccc(OC)c(OC)c3)c1=S)C(C)(C)N2 | · | 107.8* | · | -6.3 | 4.5 | -107.9 | 3.08µM*
COc1cc(/C=N/NC(=O)c2cccnc2)ccc1OC(=O)c1ccc2c(c1)OCO2 | · | -0.2 | · | 1.1 | -3.6 | 0.2 | ·
CCOC(=O)C1=CN(c2cccc(F)c2)C=C(C(=O)OCC)C1c1cc(OC)c(O)c([N+](=O)[O-])c1 | · | -1.7 | · | -17.6 | -3.5 | 1.7 | 7.72µM*
COc1cc(/C=C/C(=O)OCC(=O)c2ccc[nH]2)cc(OC)c1OC | -0.2 | ? | -0.7 | -12.5 | -9.9 | -74.0 | -1.8%
CCCOc1ccc(C(=O)Nc2ccc(S(=O)(=O)N3C[C@@H]4C[C@@H](C3)c3cccc(=O)n3C4)cc2)cc1 | · | 57.1 | 1.2 | 14.2 | -14.9 | -57.1 | 2.8%
Cc1ccc(OCc2cc(C(=O)N3CCCC(O)C3)no2)cn1 (stereo not given) | 0.1 | -3.1 | 22.4 | 7.5 | -11.6 | 3.1 | -0.4%
COc1ccc(NC(=O)C(C)SCc2ccccc2)cc1OC (stereo not given) | 0.0 | 19.1 | -0.6 | -1.9 | -10.8 | -19.1 | ·
CN(C)S(=O)(=O)N1CCN(C(=O)N(c2ccccc2)c2ccccc2)CC1 | · | ? | · | 4.1 | -5.2 | -70.3 | -1.9%
COc1ccc(NC(=O)c2c(N)no[n+]2[O-])c(OC)c1 | 0.2 | 13.1 | 9.2 | -3.0 | -12.4 | -13.1 | ·
CC(C)C(=O)Nc1sc2c(c1-c1nc3ccccc3[nH]1)CCCC2 | · | 101.2* | · | -9.4 | -16.8 | -101.3 | 21.5µM*
COc1cc(CNCc2ccccn2)ccc1OCC(=O)NC(C)(C)C | 0.0 | -8.5 | · | -1.6 | -4.3 | 8.5 | ·
Cc1ccsc1C(=O)NCC(=O)OCc1ccccc1 | 0.0 | -5.7 | 10.0 | 0.4 | 5.3 | 5.7 | ·
Oc1csc(Cc2nc(-c3ccc4ccccc4c3)cs2)n1 | · | ? | · | -4.9 | 9.2 | -70.1 | 16.1µM*
COc1cccc(-c2csc(N3CCN(C(=O)NC45CC6CC(CC(C6)C4)C5)CC3)n2)c1 | · | -17.2 | · | -17.9 | -8.9 | 17.2 | -6.1%
COc1ccc(N=C2NC(=O)/C(=C\c3ccco3)S2)cc1 | 0.0 | 8.1 | -13.0 | -14.9 | 0.2 | -8.1 | ·
COCCCN1C(=O)N(c2ccc(F)cc2)C(=O)C1CC(=O)Nc1ccccc1 (stereo not given) | 0.0 | -13.3 | 10.2 | -3.9 | -13.9 | 13.3 | ·
CC(C)=CCc1c2c(c3occ(-c4ccc(O)c(O)c4)c(=O)c3c1O)C=CC(C)(C)O2 | 0.0 | 130.9* | -1.1 | -20.9 | -6.1 | -130.9 | 0.809µM*
Cc1c(C(=O)Nc2cccc(Cl)c2)c2ccccn2c1CCc1ccncc1 | 0.0 | 94.1* | · | -11.8 | 1.4 | -94.1 | 25.2µM*
CC1Cc2ccccc2N1CC(=O)Nc1ccc(N2CCOCC2)cc1 (stereo not given) | 0.1 | 83.1* | 3.4 | -10.3 | 9.4 | -83.1 | -18.9%
COc1ccc(NC(=O)CN2CCN(CC(=O)Nc3ccc(OC)c(OC)c3)CC2)cc1 | · | ? | · | 2.8 | -10.2 | -71.9 | -2.2%

Assay outcomes deposited in PubChem BioAssay by Broad Institute.
